Source: PubChem (several laboratories)
B2AR ag: activates human beta-2 adrenergic receptor causing internalization; P07550; Am2.2-beta2AR cells, FAP receptor internalization, flow cytometry; response, % (test concentration not listed); 340,000 tested, 0.43% active; AID 504454;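 active = response above a set limit, near 3 SD of response in nonfluorescent compounds, cut at about 42% in these data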
Hep lipid drop: hepatic lipid droplet formation modulation. AML12 mouse hepatocytes, oleate lipid droplets, BODIPY imaging. inhibition, % at 6.5 µM. 240,000 tested, 0.4% active. AID 1656;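 active = lipid droplet intensity inhibited by at least 50%, with more than 500 cells counted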
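Assay system: AML12 mouse liver cells | Compound: 6.5 µM single-point dosing | Schedule: Overnight exposure | Technique: Fluorescence imaging, 20x objective, two fields per well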
GRK2 aptamer HTS: inhibitors of human GRK2 displacing RNA aptamer; inhibition of aptamer binding, % at 10 µM; P25098; 330,000 tested, 0.59% active; bead flow cytometry, FAM-aptamer displacement from GRK2;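 active = inhibition of aptamer binding above 40%, roughly 3 SD of noise, on plates passing a quality check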;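 note: median bead fluorescence of bound FAM aptamer so fluorescent compounds give negative values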
Target sequence (P25098 whole entry, looked up): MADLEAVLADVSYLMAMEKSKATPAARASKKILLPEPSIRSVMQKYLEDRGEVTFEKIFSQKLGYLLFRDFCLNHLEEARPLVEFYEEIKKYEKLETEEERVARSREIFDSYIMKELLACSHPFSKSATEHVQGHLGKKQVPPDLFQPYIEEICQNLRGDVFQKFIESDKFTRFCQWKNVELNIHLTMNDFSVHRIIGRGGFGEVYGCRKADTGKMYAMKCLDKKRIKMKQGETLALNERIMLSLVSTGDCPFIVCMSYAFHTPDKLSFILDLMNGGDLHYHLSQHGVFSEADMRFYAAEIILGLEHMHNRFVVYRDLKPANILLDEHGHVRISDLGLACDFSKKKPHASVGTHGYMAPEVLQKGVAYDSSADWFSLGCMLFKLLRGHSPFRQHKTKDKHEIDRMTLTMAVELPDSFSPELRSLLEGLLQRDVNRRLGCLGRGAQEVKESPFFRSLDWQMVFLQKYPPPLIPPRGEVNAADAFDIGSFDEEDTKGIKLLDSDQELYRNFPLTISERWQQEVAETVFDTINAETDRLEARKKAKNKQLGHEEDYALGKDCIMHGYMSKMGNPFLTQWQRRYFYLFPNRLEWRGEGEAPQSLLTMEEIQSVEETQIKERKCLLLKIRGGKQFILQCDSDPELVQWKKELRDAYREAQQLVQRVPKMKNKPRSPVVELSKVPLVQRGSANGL
TAG inh: triacylglycerol accumulation inhibition; H9c2 cells, Nile Red lipid (TAG) fluorescence; cells loaded with 200 µM oleic acid; inhibition, % at 12.5 µM; 230,000 tested, 0.66% active;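 active = pattern-corrected inhibition of lipid staining of at least 50% with the nuclear-stain viability signal not falling by more than 50%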;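 note: 0% = DMSO wells and 100% = triacsin C control wells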
Arrestin-AP2 inh: human beta-arrestin and AP2 interaction inhibition; FITC-arrestin peptide / GST-AP2 beads, flow cytometry; AP2 beta2 appendage carries R879A mutation; inhibition, % at 10 µM; 340,000 tested, 0.31% active;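 active = inhibition above a set limit, near 3 SD of compounds lacking own fluorescence, cut at about 54% in these data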;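 note: plate controls were DMSO wells for no effect and 5 µM unlabelled arrestin peptide for full effect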
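Assay system: GST-AP2 R879A bound to glutathione beads, E. coli-expressed; Medium: PBS with 0.05% Tween 20 and 0.1% BSA; Also added: fluorescein-tagged arrestin peptide at 50 nM final; Timing: 12 min plus 1 h, RT; Measured by: flow cytometry, FL1 (488/535 nm); Evaluation: percent drop in bead-associated FITC signal.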
NTR1 agonist: activates human neurotensin receptor 1 | P30989 | NTR1-U2OS beta-arrestin-GFP spot imaging, agonist mode | activation, % at 20 µM | 330,000 tested, 0.17% active | AID 493036;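 active = activation at or above 40% of the spot to cytoplasm intensity ratio, with at least 20 cells analyzed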;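 note: 0% = DMSO without peptide and 100% = 100 nM NTR1 peptide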
H9c2 TAG conf: confirmation of triacylglycerol accumulation inhibitors | inhibition, % at 12.5 µM | H9c2 lipid accumulation, Nile Red fluorescence; cells loaded with 200 µM oleic acid | shares compounds with TAG inh | 990 tested, 71% active;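 active = mean inhibition across replicates of 40% or more; inactive = mean inhibition below 40%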;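 note: plate controls were DMSO only wells for no effect and Triacsin C treated wells for full effect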
Numbers without * were called inactive. Only some compounds are listed: those with a hit (about 2% of all), similar ones and a draw of the others.

For Clc1ccc(CSc2nc3ccncc3[nH]2)cc1 the results were B2AR ag -14.3, GRK2 aptamer HTS 1.0, TAG inh 7.7, Arrestin-AP2 inh -8.1 and NTR1 agonist -1.0.
For Cc1onc(-c2c(Cl)cccc2Cl)c1/C(N)=N/OC(=O)C1CC1 the results were B2AR ag 2.5, Hep lipid drop -18.6, GRK2 aptamer HTS 0.0, TAG inh -6.5, Arrestin-AP2 inh 3.0 and NTR1 agonist 0.9.
Screening COC(=O)C1=C(C)N(Cc2ccccc2)C(=NCc2ccccc2)N[C@H]1c1ccccc1 returned B2AR ag 28.6, GRK2 aptamer HTS 0.0, TAG inh 104.8*, Arrestin-AP2 inh -4.4, NTR1 agonist 15.1 and H9c2 TAG conf 53.4*.
COc1ccc(C2=NO[C@@H]3C(=O)N(Cc4ccccc4)C(=O)[C@H]23)c(OC)c1 was read as B2AR ag 6.6, Hep lipid drop 11.9, GRK2 aptamer HTS 0.0, TAG inh 0.8, Arrestin-AP2 inh 2.4 and NTR1 agonist 0.3.
Cc1ccc(OCC(=O)NC2CCS(=O)(=O)C2)c(C)c1 (configuration not stated) was read as B2AR ag -3.0, Hep lipid drop -33.9, GRK2 aptamer HTS 1.0, TAG inh 2.1, Arrestin-AP2 inh 4.3 and NTR1 agonist 1.0.
Screening Cc1cccc2cc(C#N)c(SCC(=O)NNC(=O)Cc3ccccc3)nc12 returned B2AR ag 9.8, GRK2 aptamer HTS 2.0, TAG inh 70.7*, Arrestin-AP2 inh 13.3, NTR1 agonist 3.4 and H9c2 TAG conf 97.8*.
Screening CC(C)CCC(CCNCc1ccccn1)c1ccc(Cl)cc1 (configuration not stated) returned B2AR ag -9.8, Hep lipid drop -12.3, GRK2 aptamer HTS 1.0, Arrestin-AP2 inh -17.2 and NTR1 agonist 18.7.
`COc1ccc(-n2nc(C(=O)Nc3ccc4c(c3)OCO4)c3c4ccccc4n(C)c3c2=O)cc1` gave B2AR ag 1.5, Hep lipid drop 41.5, GRK2 aptamer HTS 1.0, TAG inh 66.3*, Arrestin-AP2 inh 11.2, NTR1 agonist 3.9 and H9c2 TAG conf 43.6*.
Screening Cc1noc(C)c1COc1cccc(C(=O)OCC(=O)N2CC(=O)Nc3ccccc32)c1 returned B2AR ag -15.5, GRK2 aptamer HTS 0.0, TAG inh 65.5*, Arrestin-AP2 inh 5.5, NTR1 agonist 0.4 and H9c2 TAG conf 89.2*.
`Cc1ccc(Cc2nnc(SCC(=O)Nc3ccccc3)n(N)c2=O)cc1` gave B2AR ag -7.6, GRK2 aptamer HTS 1.0, TAG inh 51.9*, Arrestin-AP2 inh 30.5, NTR1 agonist 1.0 and H9c2 TAG conf 62.1*.
Screening Cn1c(SCC(=O)N2c3ccccc3Sc3ccc(Cl)cc32)nnc1-c1ccco1 returned B2AR ag -11.1, Hep lipid drop -8.5, GRK2 aptamer HTS 0.0, Arrestin-AP2 inh 4.9 and NTR1 agonist 0.2.
Screening CC1CC(C)CN(CC(=O)c2cccs2)C1 (configuration not stated) returned B2AR ag 4.9, Hep lipid drop -20.5, GRK2 aptamer HTS 7.0, TAG inh 58.6*, Arrestin-AP2 inh 10.1, NTR1 agonist 0.8 and H9c2 TAG conf 6.0.
Screening O=C1N[C@@H](Cc2ccccc2)COC(=O)[C@@H](Cc2ccc(F)cc2)CC/C=C/C[C@@H]1CC(=O)N(CCO)Cc1ccccc1 returned B2AR ag 7.3, GRK2 aptamer HTS 3.0, TAG inh 55.0*, Arrestin-AP2 inh 9.1, NTR1 agonist 9.3 and H9c2 TAG conf 43.7*.
Screening COC(=O)C1=C(C)N(Cc2ccccc2)C(=NCc2cc(OC)c(OC)c(OC)c2)N[C@H]1c1ccccc1 returned B2AR ag 13.7, GRK2 aptamer HTS 0.0, Arrestin-AP2 inh 5.6 and NTR1 agonist -2.9.
`CCN(CC)c1ccc(/C=C2\CCC(/C=C(/C#N)C(=O)Nc3ccccc3F)=C2N2CCOCC2)cc1` gave B2AR ag -5.0, TAG inh 90.8*, Arrestin-AP2 inh 22.7 and H9c2 TAG conf 65.0*.
COC(=O)Nc1nc2ccc(SC(C)C)cc2[nH]1 was read as B2AR ag 3.8, GRK2 aptamer HTS 0.0, TAG inh 52.1*, Arrestin-AP2 inh 4.4, NTR1 agonist -2.9 and H9c2 TAG conf 60.9*.
`CCc1nnc(NC(=O)CCS(=O)(=O)Cc2ccccc2)s1` gave B2AR ag 11.0, Hep lipid drop -3.2, GRK2 aptamer HTS 0.0, Arrestin-AP2 inh 26.5 and NTR1 agonist 0.3.
For O=C1OCCN1C(=O)[C@H]1[C@H](c2ccc(Cl)cc2)C(c2ccc(F)cc2)=NN1c1ccc(Br)cc1 the results were B2AR ag -0.2, GRK2 aptamer HTS 1.0, TAG inh 104.9*, Arrestin-AP2 inh 12.6, NTR1 agonist 7.8 and H9c2 TAG conf 10.3.
C[C@@H]1CN([C@H](C)CO)C(=O)c2c(c3ccccc3n2C)-c2ccccc2CO[C@H]1CN(C)Cc1ccc(Oc2ccccc2)cc1 was read as TAG inh 59.1* and H9c2 TAG conf 73.7*.
Screening COc1cccc(/C=N/NC(=O)CNC(=O)COc2ccccc2)c1O returned B2AR ag 8.1, Hep lipid drop 31.9, GRK2 aptamer HTS 0.0, TAG inh 50.6*, Arrestin-AP2 inh 24.2, NTR1 agonist 30.1 and H9c2 TAG conf 0.8.
For Cc1ccsc1-c1nc(C(N)=O)c2[nH]c(=O)n(-c3ccc(Cl)cc3)c2n1 the results were B2AR ag 15.7, Hep lipid drop -0.5, GRK2 aptamer HTS 0.0, TAG inh 56.6*, Arrestin-AP2 inh 6.4, NTR1 agonist 5.7 and H9c2 TAG conf 41.5*.
`O=S1(=O)c2ccc(Br)cc2N2CCC[C@H]2CN1Cc1ccccc1` gave B2AR ag 2.2, GRK2 aptamer HTS 0.0, TAG inh -36.7, Arrestin-AP2 inh -7.9 and NTR1 agonist 1.7.
`CCN(CC)CCNC(=O)C(Cl)=C1C(Cl)=C(Cl)C(Cl)=C1Cl` gave B2AR ag 1.1, TAG inh 77.9*, Arrestin-AP2 inh 5.3 and H9c2 TAG conf 73.9*.
Screening CC(=O)NCCOC(=O)Nc1sc(=S)n(C)c1C returned B2AR ag -9.7, Hep lipid drop 10.4, GRK2 aptamer HTS 3.0, TAG inh -0.9, Arrestin-AP2 inh 24.8 and NTR1 agonist -2.3.
For NC(=O)SCC(=O)Nc1ccc(Cl)cc1 the results were B2AR ag 6.4, GRK2 aptamer HTS 1.0, TAG inh -4.9, Arrestin-AP2 inh 18.2 and NTR1 agonist 3.7.
